Structures are written as SMILES.

The target of assay [1] is Adenosine receptor A2a (Homo sapiens) (UniProt P29274). The assay can be described thus: In vitro allosteric enhancer (AE) activity for adenosine A2A receptor at 50 uM.
In a further assay the target is T1, Adenosine receptor A1 (Homo sapiens, UniProt P30542).
T1 sequence (P30542 whole entry): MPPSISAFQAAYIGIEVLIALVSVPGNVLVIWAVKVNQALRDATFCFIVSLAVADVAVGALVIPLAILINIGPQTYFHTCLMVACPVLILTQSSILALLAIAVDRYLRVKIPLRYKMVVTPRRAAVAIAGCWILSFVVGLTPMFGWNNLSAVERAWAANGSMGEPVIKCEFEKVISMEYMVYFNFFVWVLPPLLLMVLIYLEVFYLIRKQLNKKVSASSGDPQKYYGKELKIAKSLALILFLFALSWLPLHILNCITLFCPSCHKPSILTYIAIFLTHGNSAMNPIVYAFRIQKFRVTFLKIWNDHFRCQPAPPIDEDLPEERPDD
The assay can be described thus: Antagonist activity against adenosine A1 receptor. In kind it is functional. Also noted: concentration or dose not given beside the values. In outline:
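Equilibrium binding on CHO-K1 hA1AR membranes (15 μg) in 10 mM HEPES pH 7.4, 1 mM EDTA, 1 U/mL adenosine deaminase, 4 nM [3H]CPX. Mixed with an equal volume of 200 μM enhancer in HEPES–10% DMSO; 200 μM NECA for nonspecific binding. Incubated 3 h at room temperature, then filtered.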

The target in assay [2] is T2, Adenosine receptor A3 (Homo sapiens) (UniProt P0DMS8).
T2 sequence (whole entry): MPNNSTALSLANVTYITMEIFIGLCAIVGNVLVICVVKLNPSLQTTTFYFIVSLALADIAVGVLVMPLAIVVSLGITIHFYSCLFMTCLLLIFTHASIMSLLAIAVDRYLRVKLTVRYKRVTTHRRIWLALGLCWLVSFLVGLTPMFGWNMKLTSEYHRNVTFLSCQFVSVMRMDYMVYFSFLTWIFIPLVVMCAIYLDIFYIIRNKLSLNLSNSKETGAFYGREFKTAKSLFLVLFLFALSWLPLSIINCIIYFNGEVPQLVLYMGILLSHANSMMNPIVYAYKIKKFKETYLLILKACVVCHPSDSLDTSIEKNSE
The assay is described as follows: In vitro allosteric enhancer (AE) activity for adenosine A3 receptor at 50 uM.

The target in assay [3] is T3, Adenosine receptor A1 (Homo sapiens) (UniProt P30542).
T3 sequence (whole entry): T1 sequence (P30542 whole entry)
The assay is described as follows: (§1) In vitro allosteric enhancer (AE) activity for adenosine A1 receptor at 50 uM. The gist of the method: (§2)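 Single-point screen on membranes from CHO-K1 cells stably expressing hA1AR. Candidate enhancer was added at 50 μM final for 5 min. Dissociation was then started with 8-cyclopentyltheophylline plus GTPγS and run 10 min. Score = % specific agonist binding remaining; two to three assays, each in triplicate.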

The target of assay [4] is T3, Adenosine receptor A1 (Homo sapiens). The assay is described as follows: Inhibition of human adenosine receptor A1 at 10 uM. In outline: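 CHO-K1 hA1AR membranes at 0.5 mg/mL in 10 mM HEPES pH 7.4 with 1 mM EDTA, 1 U/mL adenosine deaminase, 5 mM MgCl2 and 2 nM [3H]CPX. Mixed 1:1 with buffer containing 20 μM enhancer. Equilibrium 3 h at room temperature; 100 μM NECA defined nonspecific binding. Inhibition expressed relative to control specific binding; duplicate assays.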

Assay [5] addresses T4, Adenosine receptor A1 (Rattus norvegicus) (UniProt P25099).
T4 sequence (whole entry): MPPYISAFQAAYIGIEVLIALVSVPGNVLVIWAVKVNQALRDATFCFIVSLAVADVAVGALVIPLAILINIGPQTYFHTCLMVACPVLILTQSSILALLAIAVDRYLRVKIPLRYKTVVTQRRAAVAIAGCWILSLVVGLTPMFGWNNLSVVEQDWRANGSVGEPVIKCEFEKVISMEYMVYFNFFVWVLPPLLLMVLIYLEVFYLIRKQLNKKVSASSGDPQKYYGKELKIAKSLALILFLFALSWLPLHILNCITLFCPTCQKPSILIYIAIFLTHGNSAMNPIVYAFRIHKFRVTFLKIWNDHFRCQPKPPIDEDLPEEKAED
The assay is described as follows: Allosteric enhancer (AE) activity against rat adenosine A1 receptor.

Assay [6] has as its target T3, Adenosine receptor A1 (Homo sapiens). The description is as §1. The gist of the method: as §2
This is another data set of the same source.

Assay [7] has the same target. The assay is described as follows: Allosteric enhancer (AE) activity against human adenosine A1 receptor at 50 uM. The gist of the method:
as §2

For assay [8], the target named is T2, Adenosine receptor A3 (Homo sapiens). The assay can be described thus: Inhibition of human adenosine receptor A3 at 10 uM.
Assay [9] deals with T3, Adenosine receptor A1 (Homo sapiens). Described as §1. In outline: as §2
This is another data set of the same source.

For assay [10] the target is unchanged. The assay can be described thus: In vitro allosteric enhancer (AE) activity for adenosine A1 receptor maximal score from curve fitting.
Assay [11] deals with T4, Adenosine receptor A1 (Rattus norvegicus). The assay can be described thus: Allosteric enhancer (AE) activity against rat adenosine A1 receptor at 50 uM.
Assay [12] addresses T3, Adenosine receptor A1 (Homo sapiens). The assay is described as follows: Allosteric enhancer activity against adenosine A1 receptor.

Adenosine receptor A2a (Homo sapiens), sequence (P29274 whole entry): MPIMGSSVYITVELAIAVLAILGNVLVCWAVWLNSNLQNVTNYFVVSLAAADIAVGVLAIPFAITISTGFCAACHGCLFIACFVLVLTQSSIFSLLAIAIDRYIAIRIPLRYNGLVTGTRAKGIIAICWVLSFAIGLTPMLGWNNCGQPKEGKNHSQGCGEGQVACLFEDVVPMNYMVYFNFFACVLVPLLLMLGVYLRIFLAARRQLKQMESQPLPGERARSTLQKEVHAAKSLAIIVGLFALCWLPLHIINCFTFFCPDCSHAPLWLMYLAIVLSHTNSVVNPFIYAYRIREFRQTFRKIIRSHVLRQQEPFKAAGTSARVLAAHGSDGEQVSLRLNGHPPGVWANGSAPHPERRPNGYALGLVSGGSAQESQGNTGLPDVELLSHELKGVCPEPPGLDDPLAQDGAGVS

One may read the Inhibition as the percentage by which the read-out fell short of the control. Broadly, the inhibition is the relative decrease from the control value, in per cent. Turning to `CN(C)c1ccc(-c2ccc3c(c2)Cc2sc(N)nc2-3)cc1`, the Alloste ic enhan er (AE) in assay [1] stood at 3.4%; in assay [2], 24.8%; in [3] it was 81.8%; in assay [5], 31.7%; in [6], 81%; in assay [7], 67.9%. On Adenosine receptor A1, this molecule returned an Inhibition of 12.5%. Besides, the inhibition in [4] was determined as 23.1%; in assay [8] it was 38.6%.

As for `COc1ccc(-c2ccc3c(c2)Cc2sc(N)nc2-3)cc1`, the Alloste ic enhan er (AE) in assay [1] stood at 0%; in [9] it was 90.2%; in [2], 18%; in [5], 32.3%; in assay [6], 87%; in assay [7], 72%. Further, at Adenosine receptor A1, the Inhibition came out at 13.3%. Besides, the inhibition in assay [4] was 25.2%; in [8] it was 37.6%.

With `COc1ccc(-c2ccc3c(c2)Cc2sc(N)nc2-3)cc1OC`, the Allosteric enhancer (AE) in [10] amounted to 82.7%. Moreover, the Alloste ic enhan er (AE) in assay [1] is 0.2%; in assay [2], 10.1%; in assay [6], 82%; in assay [11] it was 39.1%; in [7] it was 83.9%. The molecule also came in with an Inhibition on Adenosine receptor A1 of 19.2%. In addition, the inhibition in assay [4] turned out to be 18.8%; in [8], 45%.

For `Nc1nc2c(s1)Cc1cc(-c3ccc4c(c3)OCO4)ccc1-2`, the Allosteric enhancer (AE) in [10] was found to be 91%. The Alloste ic enhan er (AE) in assay [1] is 0%; in [2], 2.9%; in [5], 48.8%; in assay [6], 82%; in assay [7] it was 90.7%. The molecule also came in with an Inhibition on Adenosine receptor A1 of 11.6%. Moreover, the values for the inhibition in assay [4] and in assay [8] were 10.5% and 22.5%, respectively.

Usually EC50 stands for the concentration that produces a half-maximal response. As to `Nc1nc2c(s1)Cc1cc(-c3ccccc3[N+](=O)[O-])ccc1-2`, the Allosteric enhancer (AE) in assay [10] was determined as 49.7%. The Alloste ic enhan er (AE) in assay [1] amounted to 0%; in assay [2], 0%; in assay [6] it was 40.1%. At Adenosine receptor A1, this molecule returned an Inhibition of 8.3%. For the same molecule, the EC50 in assay [12] turned out to be 6.3 µM.

Regarding `Nc1nc2c(s1)Cc1cc(-c3ccc(Cl)c(Cl)c3)ccc1-2`, in assay [10], the Allosteric enhancer (AE) is 22.6%. The Alloste ic enhan er (AE) was found to be 0% in assay [1], 0% in assay [2] and 45.3% in [6]. For the same molecule, the Inhibition on Adenosine receptor A1 worked out at 8%. In addition, the EC50 in assay [12] was > 10 µM.

`Nc1nc2c(s1)Cc1cc(-c3ccccc3C(F)(F)F)ccc1-2`: the Allosteric enhancer (AE) in assay [10] amounted to 57%. Also, the values for the Alloste ic enhan er (AE) in [1], in assay [2] and in assay [6] were 0%, 6.6% and 50.1%, respectively. The Inhibition on Adenosine receptor A1 was > 10%. In addition, in [12], the EC50 came to 5.1 µM.

(Values after ChEMBL document CHEMBL1145162, “6-aryl-8H-indeno[1,2-d]thiazol-2-ylamines: A1 adenosine receptor agonist allosteric enhancers having improved potency” (J Med Chem, 2005).)
